Source: paper PMC4514009 (Journal of Radioanalytical and Nuclear Chemistry, 2010)

Tested on: NMDAR
Assay: Autoradiography of NMDAR in vitro by storage phosphor imaging
Assay type: binding, Sprague–Dawley (SD) rat
Conditions: EB 0.3 mg pretreatment of slides
Outline: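 Sagittal brain sections from one healthy Sprague–Dawley rat (290 g) were fixed and air-dried, then shaken 30 min at room temperature in 50 mM Tris–HCl (pH 7.4) with 120 mM NaCl. EB 0.3 mg (60 μL) or saline was applied to the slides, which were preincubated 30 min at room temperature, then incubated with the radiotracer. They were washed three times for 30 min in ice-cold Tris–HCl and exposed 30 min to a phosphor screen. DLU mm−2 were read by ROI, and hippocampus/thalamus ratios were taken per section.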

## O=c1c2ccccc2[se]n1-c1ccccc1 [EB, Ebselen]
  effect on accumulation of ^99mTc-PQQ in hippocampus and cortex: can be inhibited
